Data taken from ChEMBL document CHEMBL2034857, “Discovery of the macrocycle (9E)-15-(2-(pyrrolidin-1-yl)ethoxy)-7,12,25-trioxa-19,21,24-triaza-tetracyclo[18.3.1.1(2,5).1(14,18)]hexacosa-1(24),2,4,9,14(26),15,17,20,22-nonaene (SB1578), a potent inhibitor of janus kinase 2/fms-like tyrosine kinase-3 (JAK2/FLT3) for the treatment of rheumatoid …” (J Med Chem, 2012).

Tests used:
[1] = tested on: Mus musculus; assay: Antiarthritic activity in B10/R3 mouse immunized with bovine type2 collagen in Freund's complete adjuvant assessed as inhibition of increase in clinical arthritic scores at 210 mg/kg, po administered bid for 10 days measured for 10 days; assay type: functional; settings: B10/R3, 240 h
[2] = molecular target: T1, Tyrosine-protein kinase JAK3 (Homo sapiens, UniProt P52333); assay: Inhibition of recombinant JAK3 using poly(Glu,Ala,Tyr) as substrate after 2 hrs by luminometric assay
T1 sequence (P52333 whole entry): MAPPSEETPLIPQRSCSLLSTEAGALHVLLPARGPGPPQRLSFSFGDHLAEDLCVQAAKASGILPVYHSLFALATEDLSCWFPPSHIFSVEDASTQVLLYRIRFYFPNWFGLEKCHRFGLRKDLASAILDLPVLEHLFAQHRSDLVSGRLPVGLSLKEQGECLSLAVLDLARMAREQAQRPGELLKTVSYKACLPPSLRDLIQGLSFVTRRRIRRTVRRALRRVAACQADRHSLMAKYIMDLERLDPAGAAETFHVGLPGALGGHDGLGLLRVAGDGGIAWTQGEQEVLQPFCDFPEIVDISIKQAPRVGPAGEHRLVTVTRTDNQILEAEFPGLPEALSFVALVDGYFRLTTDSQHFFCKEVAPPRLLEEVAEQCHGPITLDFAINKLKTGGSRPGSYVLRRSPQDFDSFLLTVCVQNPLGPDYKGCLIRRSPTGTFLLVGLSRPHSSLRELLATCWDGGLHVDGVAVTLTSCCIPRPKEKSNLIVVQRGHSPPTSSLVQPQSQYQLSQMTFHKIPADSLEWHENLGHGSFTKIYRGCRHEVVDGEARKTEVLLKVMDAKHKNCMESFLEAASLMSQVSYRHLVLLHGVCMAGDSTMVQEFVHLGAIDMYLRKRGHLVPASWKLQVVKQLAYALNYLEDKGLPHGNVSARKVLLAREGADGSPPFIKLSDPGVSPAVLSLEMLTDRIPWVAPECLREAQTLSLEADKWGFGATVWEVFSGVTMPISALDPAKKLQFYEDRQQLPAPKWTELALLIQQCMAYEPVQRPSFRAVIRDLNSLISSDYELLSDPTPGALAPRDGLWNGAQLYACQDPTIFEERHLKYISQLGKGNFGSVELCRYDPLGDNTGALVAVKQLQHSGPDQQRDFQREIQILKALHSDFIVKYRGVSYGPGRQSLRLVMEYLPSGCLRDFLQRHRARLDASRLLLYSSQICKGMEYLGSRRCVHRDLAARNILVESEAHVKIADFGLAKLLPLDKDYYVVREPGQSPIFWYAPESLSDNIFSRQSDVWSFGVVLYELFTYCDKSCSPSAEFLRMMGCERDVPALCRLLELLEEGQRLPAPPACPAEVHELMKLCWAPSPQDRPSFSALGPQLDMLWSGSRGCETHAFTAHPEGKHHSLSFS

[3] = molecular target: T2, Receptor-type tyrosine-protein kinase FLT3 (Homo sapiens, UniProt P36888); assay: Inhibition of recombinant FLT3 using poly(Glu,Tyr) as substrate after 2 hrs by luminometric assay
T2 sequence (P36888 whole entry): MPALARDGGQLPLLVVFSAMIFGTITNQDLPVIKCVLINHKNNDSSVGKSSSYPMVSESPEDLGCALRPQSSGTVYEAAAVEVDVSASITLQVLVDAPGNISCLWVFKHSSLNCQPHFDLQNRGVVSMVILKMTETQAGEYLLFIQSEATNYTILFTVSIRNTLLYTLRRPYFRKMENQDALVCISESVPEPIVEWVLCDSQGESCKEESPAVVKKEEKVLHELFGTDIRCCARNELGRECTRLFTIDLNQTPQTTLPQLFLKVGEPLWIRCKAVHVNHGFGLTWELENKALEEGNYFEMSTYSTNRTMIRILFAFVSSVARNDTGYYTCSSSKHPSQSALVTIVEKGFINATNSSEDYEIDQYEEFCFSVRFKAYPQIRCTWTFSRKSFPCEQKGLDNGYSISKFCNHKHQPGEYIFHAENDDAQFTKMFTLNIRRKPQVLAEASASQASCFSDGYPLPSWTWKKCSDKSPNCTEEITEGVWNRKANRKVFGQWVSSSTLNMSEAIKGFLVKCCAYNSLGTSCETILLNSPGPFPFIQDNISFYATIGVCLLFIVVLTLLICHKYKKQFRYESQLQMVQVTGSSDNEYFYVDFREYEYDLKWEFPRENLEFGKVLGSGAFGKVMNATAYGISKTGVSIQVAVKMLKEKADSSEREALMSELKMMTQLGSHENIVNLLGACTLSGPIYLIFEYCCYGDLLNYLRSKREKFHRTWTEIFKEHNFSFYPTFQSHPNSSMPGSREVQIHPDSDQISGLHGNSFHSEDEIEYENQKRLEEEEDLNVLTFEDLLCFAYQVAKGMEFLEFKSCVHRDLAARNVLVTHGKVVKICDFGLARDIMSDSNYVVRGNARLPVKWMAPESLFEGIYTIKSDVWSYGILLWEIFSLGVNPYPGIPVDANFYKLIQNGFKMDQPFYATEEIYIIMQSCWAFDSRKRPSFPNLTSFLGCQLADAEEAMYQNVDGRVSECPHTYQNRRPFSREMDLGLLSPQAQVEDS

[4] = Half life in human liver microsomes; assay type: ADME, Microsome
[5] = molecular target: hERG (Homo sapiens, UniProt Q12809); assay: Displacement of dofetilide from human ERG at 10 uM; settings: probe dofetilide
hERG, sequence (Q12809 whole entry): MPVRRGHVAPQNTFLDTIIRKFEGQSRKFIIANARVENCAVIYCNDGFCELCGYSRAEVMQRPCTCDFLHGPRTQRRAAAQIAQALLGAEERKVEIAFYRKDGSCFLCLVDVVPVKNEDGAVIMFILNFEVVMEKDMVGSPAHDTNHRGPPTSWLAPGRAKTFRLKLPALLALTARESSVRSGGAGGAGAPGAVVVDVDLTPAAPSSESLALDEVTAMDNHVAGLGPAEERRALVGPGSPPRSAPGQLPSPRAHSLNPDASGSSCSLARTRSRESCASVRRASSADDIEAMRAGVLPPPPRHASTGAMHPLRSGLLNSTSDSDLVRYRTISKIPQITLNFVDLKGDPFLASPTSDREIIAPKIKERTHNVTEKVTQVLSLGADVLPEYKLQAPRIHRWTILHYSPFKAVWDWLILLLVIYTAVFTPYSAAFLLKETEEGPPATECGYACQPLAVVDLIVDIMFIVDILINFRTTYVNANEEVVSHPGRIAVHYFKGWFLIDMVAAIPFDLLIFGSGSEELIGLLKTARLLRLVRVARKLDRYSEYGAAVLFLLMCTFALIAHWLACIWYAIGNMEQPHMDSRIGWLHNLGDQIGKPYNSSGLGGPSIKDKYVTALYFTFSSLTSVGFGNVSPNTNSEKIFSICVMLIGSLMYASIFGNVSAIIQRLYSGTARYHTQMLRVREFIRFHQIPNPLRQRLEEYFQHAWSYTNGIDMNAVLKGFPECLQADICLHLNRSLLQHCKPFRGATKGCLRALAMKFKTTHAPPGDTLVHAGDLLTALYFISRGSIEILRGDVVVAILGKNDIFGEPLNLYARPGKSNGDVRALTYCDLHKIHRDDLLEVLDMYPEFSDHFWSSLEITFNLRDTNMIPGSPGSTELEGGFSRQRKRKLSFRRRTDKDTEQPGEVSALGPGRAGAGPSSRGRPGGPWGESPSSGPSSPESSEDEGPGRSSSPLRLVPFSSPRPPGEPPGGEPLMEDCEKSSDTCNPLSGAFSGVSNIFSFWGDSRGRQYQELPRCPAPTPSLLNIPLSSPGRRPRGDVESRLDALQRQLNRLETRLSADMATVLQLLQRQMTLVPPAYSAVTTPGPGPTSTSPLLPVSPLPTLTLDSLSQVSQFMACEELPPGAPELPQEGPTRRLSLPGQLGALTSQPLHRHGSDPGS

[6] = Apparent permeability from apical to basal side of human Caco2 cells at 10 uM after 120 mins by LC-MS/MS analysis; assay type: ADME, cell-based; settings: Caco-2
How it was run: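 Caco-2 monolayers (passage 40–60) seeded at 1 × 10⁵ cells/cm² and used on day 20; 10 μM compound (1% DMSO final) in HBSS pH 7.4 with 25 mM HEPES and 4.45 mM glucose, 120 min at 37 °C, 5% CO2. Both directions run in duplicate, quantified by LC-MS/MS; lucifer yellow checks monolayer integrity.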

[7] = Half life in rhesus monkey live microsomes at 5 uM; assay type: ADME, Macaca mulatta; settings: liver microsomes
How it was run: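 Compound at 5 μM with human, mouse or dog microsomes at 0.87 mg/mL, or rat and monkey microsomes at 1 mg/mL, in 50 mM potassium phosphate pH 7.4 with NADPH regenerating system at 37 °C.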

[8] = Oral bioavailability in Wistar rat at 50 mg/kg; assay type: ADME, organism-based; settings: in vivo
How it was run: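 Single oral gavage at 50 (mouse, rat), 5 (dog) or 20 (monkey) mg/kg; rodents and monkeys received suspensions in 0.5% methylcellulose/0.1% Tween 80, dogs gelatin capsules. Serial blood taken 0–24 h into K3EDTA, plasma stored at −70 °C. Parameters estimated by noncompartmental analysis, n = 3 per species (mouse values from mean concentration–time data, 3 mice per time point).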

[9] = Terminal half life in rhesus monkey at 20 mg/kg, po; assay type: ADME, organism-based, Macaca mulatta; design: dose 20 mg/kg, route oral; settings: in vivo, read-out: beta t1/2 (converted)
How it was run: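 Single oral dose by gavage as suspension in 0.5% methylcellulose/0.1% Tween 80 (mouse, rat, monkey) or in gelatin capsules (dog). Serial blood samples taken from 0 to 24 h into K3EDTA tubes; plasma stored at −70 °C until analysis. Parameters derived by noncompartmental methods. Rat, dog and monkey n = 3; mouse values estimated from mean concentration-time data, n = 3 mice per time point.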

## C1=C2COC/C=C/COCc3cc(ccc3OCCN3CCCC3)Nc3nccc(n3)C(=C1)O2 (mixture of isomers) [CT-1578]
[1]
  inhibition in vivo at 210 mg/kg: 59%
[2]
  IC50: 4300 nM
[3]
  IC50: 60 nM
[4]
  half-life: > 1 h
[5]
  inhibition at 10 µM: 14%
[6]
  Papp A→B at 2 h, 10 µM: 24.8 ×10⁻⁶ cm/s
[7]
  half-life at 5 µM: 0.383 h
[8]
  bioavailability: 6%
[9]
  half-life: 1.1 h
